Experiment [1] has as its system Rattus norvegicus. The experiment is described as follows: Inhibition of ovulation in 4 day cycling rat at 1.5 mg, sc administered through corn oil between 12 to 12:30 pm on proestrous stage. In kind it is functional, organism-based. A digest of the protocol: (§1)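 Antiovulation test in 4-day cycling rats. A single sc injection of analogue in corn oil was given between 12 and 12:30 p.m. on proestrus. Controls received 0.3 mL of vehicle. Ova shed were counted on estrus.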

The target in experiment [2] is T1, Gonadotropin-releasing hormone receptor (Rattus norvegicus) (UniProt P30969).
T1 sequence (whole entry): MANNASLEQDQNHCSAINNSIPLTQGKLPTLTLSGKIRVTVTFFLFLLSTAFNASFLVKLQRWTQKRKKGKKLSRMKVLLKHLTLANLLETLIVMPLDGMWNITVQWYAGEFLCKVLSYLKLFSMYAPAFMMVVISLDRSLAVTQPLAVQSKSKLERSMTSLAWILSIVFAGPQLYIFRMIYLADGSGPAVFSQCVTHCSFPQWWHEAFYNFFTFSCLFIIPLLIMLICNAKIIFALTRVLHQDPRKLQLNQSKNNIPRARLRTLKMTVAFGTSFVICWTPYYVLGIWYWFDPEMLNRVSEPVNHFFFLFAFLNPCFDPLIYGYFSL
As to the kind of experiment: Antagonist activity at LH-RH receptor in Sprague-Dawley rat pituitary gland assessed as change in 0.6 ng/mL LH-RH-induced luteinizing hormone release in medium at 1 ug/ml preincubated for 2 hrs followed by LH-RH addition at 5th and 6th hr 5 mins post drug addition and measured every hour for 4 hrs by RIA relative to vehicle-treated control. The essentials:
(§2)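 Two pituitaries from 20-day-old female Sprague-Dawley rats per 1 mL lactated Ringer's, incubated 6 h at 37 °C with shaking, medium collected and replaced hourly for LH/FSH RIA. Analogue added at I3, I4, I5 and I6; LH-RH added 5 min after the peptide at I5 and I6. Results given as Δ ng/mL against LH-LER-1240-2 and NIH-FSH-S1-based standards, with SEM and p.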

For experiment [3], the target named is T1, Gonadotropin-releasing hormone receptor (Rattus norvegicus). The experiment is described as follows: Antagonist activity at LH-RH receptor in Sprague-Dawley rat pituitary gland assessed as change in 0.6 ng/mL LH-RH-induced follicle-stimulating hormone release in medium at 10 ug/ml preincubated for 2 hrs followed by LH-RH addition at 5th and 6th hr 5 mins post drug addition and measured every hour for 4 hrs by RIA relative to vehicle-treated control. The essentials:
as §2

Experiment [4] concerns Rattus norvegicus. As to the kind of experiment: Inhibition of ovulation in 4 day cycling rat at 750 ug, sc administered through corn oil between 12 to 12:30 pm on proestrous stage. Type of experiment: functional. The essentials: as §1
The target of experiment [5] is T1, Gonadotropin-releasing hormone receptor (Rattus norvegicus). The experiment is described as follows: Antagonist activity at LH-RH receptor in Sprague-Dawley rat pituitary gland assessed as change in 0.6 ng/mL LH-RH-induced luteinizing hormone release in medium at 0.1 ug/ml preincubated for 2 hrs followed by LH-RH addition at 5th and 6th hr 5 mins post drug addition and measured every hour for 4 hrs by RIA relative to vehicle-treated control. The essentials:
as §2

Experiment [6] has the same target. The experiment is described as follows: Agonist activity at LH-RH receptor in Sprague-Dawley rat pituitary gland assessed as change in luteinizing hormone release in medium at 100 ug/ml incubated for 4 hrs measured every hour for 4 hrs by RIA relative to vehicle-treated control. A digest of the protocol: (§3)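 Pituitaries from 20-day-old female Sprague-Dawley rats, two per 1 mL lactated Ringer's, incubated 6 h total at 37 °C with shaking. Medium removed hourly for LH and FSH RIA and replaced with fresh medium. Analogue alone added at I3–I6. Values expressed as ng of standards LH-LER-1240-2 (0.60 NIH-LH-S1 unit/mg) and FSH 2.1 × NIH-FSH-S1 units/mg; change versus control with SEM and p.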

Experiment [7] shares this target. The experiment is described as follows: Agonist activity at LH-RH receptor in Sprague-Dawley rat pituitary gland assessed as change in follicle-stimulating hormone release in medium at 100 ug/ml incubated for 4 hrs measured every hour for 4 hrs by RIA relative to vehicle-treated control. The essentials: as §3
Experiment [8] has the same target. The experiment is described as follows: Antagonist activity at LH-RH receptor in Sprague-Dawley rat pituitary gland assessed as change in 0.6 ng/mL LH-RH-induced follicle-stimulating hormone release in medium at 1 ug/ml preincubated for 2 hrs followed by LH-RH addition at 5th and 6th hr 5 mins post drug addition and measured every hour for 4 hrs by RIA relative to vehicle-treated control. The essentials: as §2

Experiment [9] has the same target. The experiment is described as follows: Antagonist activity at LH-RH receptor in Sprague-Dawley rat pituitary gland assessed as change in 0.6 ng/mL LH-RH-induced follicle-stimulating hormone release in medium at 0.1 ug/ml preincubated for 2 hrs followed by LH-RH addition at 5th and 6th hr 5 mins post drug addition and measured every hour for 4 hrs by RIA relative to vehicle-treated control. The essentials: as §2

The target is the same in experiment [10]. The experiment is described as follows: Antagonist activity at LH-RH receptor in Sprague-Dawley rat pituitary gland assessed as change in 0.6 ng/mL LH-RH-induced luteinizing hormone release in medium at 10 ug/ml preincubated for 2 hrs followed by LH-RH addition at 5th and 6th hr 5 mins post drug addition and measured every hour for 4 hrs by RIA relative to vehicle-treated control. The essentials: as §2

Calls of active or inactive are those of the source. The calls are words filed in the database; no cut-off is given here.

Regarding `CCNC(=O)[C@@H]1CCCN1C(=O)[C@H](CCCNC(=N)N)NC(=O)[C@H](CC(C)C)NC(=O)[C@@H](C)NC(=O)[C@H](Cc1ccc(O)cc1)NC(=O)[C@H](CO)NC(=O)[C@H](CC(C)C)NC(=O)[C@H](Cc1c[nH]c2ccccc12)NC(=O)[C@@H]1CCC(=O)N1`, the inhibition entry in the experiment on Rattus norvegicus [1] and in the experiment on Rattus norvegicus [4] was “Active” each time. In addition, the Activity is 73 ng/mL in [2]; -1 ng/mL in [3]; 193 ng/mL in experiment [5]; 18 ng/mL in experiment [6]; 564 ng/mL in [7]; 3090 ng/mL in experiment [8]. Besides, the Activity is 7370 ng/mL in experiment [9] and 36 ng/mL in [10].
